Holding throughout (assay type): functional
Assay [1] concerns Pseudomonas aeruginosa. Briefly: Antibacterial activity against Pseudomonas aeruginosa isolated from wound infection of patient by Etest.
In assay [2] the test system is Pseudomonas aeruginosa. The assay can be described thus: Antibacterial activity against Pseudomonas aeruginosa PAO1 by Etest.
In assay [3] the test system is Pseudomonas aeruginosa. Briefly: Antibacterial activity against Pseudomonas aeruginosa PAO1 harboring Pseudomonas aeruginosa plasmid DNA isolated from wound infection of patient by Etest.
Assay [4] concerns Pseudomonas aeruginosa. Briefly: Antibacterial activity against Pseudomonas aeruginosa isolated from lung biopsy specimen of patient by Etest.
Assay [5] relates to Pseudomonas aeruginosa. Briefly: Antibacterial activity against Pseudomonas aeruginosa PAO1 harboring Pseudomonas aeruginosa plasmid DNA lung biopsy specimen of patient by Etest.
Assay [6] has as its system Pseudomonas aeruginosa. The assay can be described thus: Antibacterial activity against Pseudomonas aeruginosa PAO1 harboring cloned pUCPOXA-2 by Etest.
Assay [7] concerns Pseudomonas aeruginosa. The assay can be described thus: Antibacterial activity against Pseudomonas aeruginosa PAO1 harboring cloned pUCPOXA-161 by Etest.
The test system of assay [8] is Pseudomonas aeruginosa. Briefly: Antibacterial activity against Pseudomonas aeruginosa PAO1 harboring Pseudomonas aeruginosa plasmid DNA isolated from wound infection of patient by CLSI broth microdilution method. Put shortly: (§1)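 Plasmid DNA from the clinical isolate was electroporated into PAO1, and transformants were selected on LB agar with 20 μg/ml ceftazidime. Transformants were confirmed by double-disk synergy test and PCR. CLSI broth microdilution MICs were determined for carbenicillin, ceftazidime, and ceftazidime plus fixed 4 μg/ml clavulanate.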
For orientation: Dilution methods test growth across graded concentrations, often in twofold steps.

Assay [9] deals with Pseudomonas aeruginosa. Briefly: Antibacterial activity against Pseudomonas aeruginosa PAO1 harboring cloned pUCPOXA-161 by CLSI broth microdilution method. In outline:
(§2)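 CLSI standard broth microdilution MICs were determined for carbenicillin, ceftazidime, and ceftazidime plus clavulanate held at a fixed 4 μg/ml.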

The subject of assay [10] is Pseudomonas aeruginosa. Briefly: Antibacterial activity against Pseudomonas aeruginosa PAO1 by CLSI broth microdilution method. In outline:
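MIC by standard CLSI broth microdilution, tested with carbenicillin, ceftazidime, and ceftazidime plus clavulanate at 4 μg/ml. P. aeruginosa PAO1 was the recipient strain, with transformants produced by electroporation and selected on LB agar with 20 μg/ml ceftazidime.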

Assay [11] concerns Pseudomonas aeruginosa. The assay can be described thus: Antibacterial activity against Pseudomonas aeruginosa isolated from wound infection of patient by CLSI broth microdilution method. In outline:
as §2

Assay [12] concerns Pseudomonas aeruginosa. Briefly: Antibacterial activity against Pseudomonas aeruginosa PAO1 harboring Pseudomonas aeruginosa plasmid DNA lung biopsy specimen of patient by CLSI broth microdilution method. In outline:
as §1

The test system of assay [13] is Pseudomonas aeruginosa. Briefly: Antibacterial activity against Pseudomonas aeruginosa isolated from lung biopsy specimen of patient by CLSI broth microdilution method. Put shortly: as §2
In assay [14] the test system is Pseudomonas aeruginosa. Briefly: Antibacterial activity against Pseudomonas aeruginosa PAO1 harboring cloned pUCPOXA-2 by CLSI broth microdilution method. Put shortly:
as §2

≈ marks a conversion by molar mass, not a printed value.

What is called MIC is the least concentration at which growth counts as inhibited. On to COLISTIN, for which the MIC in the assay with Pseudomonas aeruginosa [1], in the assay on Pseudomonas aeruginosa [2], with Pseudomonas aeruginosa [3], in the assay on Pseudomonas aeruginosa [4] and in the assay with Pseudomonas aeruginosa [5] was 2 µg/mL throughout.

As to `NCC[C@H](O)C(=O)N[C@@H]1C[C@H](N)[C@@H](O[C@H]2O[C@H](CN)[C@@H](O)[C@H](O)[C@H]2O)[C@H](O)[C@H]1O[C@H]1O[C@H](CO)[C@@H](O)[C@H](N)[C@H]1O` [AMIKACIN], the minimum inhibitory concentration (MIC) against Pseudomonas aeruginosa [1] worked out at 32 µg/mL (≈ 54.6 µM); with Pseudomonas aeruginosa [2], 3 µg/mL (≈ 5.12 µM); with Pseudomonas aeruginosa [3] it was 12 µg/mL (≈ 20.5 µM); in the assay on Pseudomonas aeruginosa [4] it was 64 µg/mL (≈ 109 µM); against Pseudomonas aeruginosa [5] it was 12 µg/mL (≈ 20.5 µM).

`C[C@@H](O)[C@H]1C(=O)N2C(C(=O)O)=C(S[C@@H]3CN[C@H](C(=O)N(C)C)C3)[C@H](C)[C@H]12` [MEROPENEM]: the MIC amounted to 6 µg/mL (≈ 15.6 µM) against Pseudomonas aeruginosa [1]; 0.38 µg/mL (≈ 0.991 µM) in the assay on Pseudomonas aeruginosa [2]; 0.38 µg/mL (≈ 0.991 µM) with Pseudomonas aeruginosa [6]; 0.75 µg/mL (≈ 1.96 µM) against Pseudomonas aeruginosa [3]; 8 µg/mL (≈ 20.9 µM) against Pseudomonas aeruginosa [4]; 0.5 µg/mL (≈ 1.3 µM) in the assay with Pseudomonas aeruginosa [7]. The molecule further returned an MIC in the assay on Pseudomonas aeruginosa [5] of 0.75 µg/mL (≈ 1.96 µM).

As for `C[C@@H](O)[C@H]1C(=O)N2C(C(=O)O)=C(SCCNC=N)C[C@H]12` [IMIPENEM ANHYDROUS], the MIC came to 16 µg/mL (≈ 53.4 µM) against Pseudomonas aeruginosa [1]; 1.5 µg/mL (≈ 5.01 µM) with Pseudomonas aeruginosa [2]; 1.5 µg/mL (≈ 5.01 µM) in the assay on Pseudomonas aeruginosa [6]; 1 µg/mL (≈ 3.34 µM) against Pseudomonas aeruginosa [3]; 32 µg/mL (≈ 107 µM) in the assay with Pseudomonas aeruginosa [4]; 1.5 µg/mL (≈ 5.01 µM) against Pseudomonas aeruginosa [7]. In the assay with Pseudomonas aeruginosa [5], this molecule yielded a minimal inhibitory concentration (MIC) of 1 µg/mL (≈ 3.34 µM).

For the molecule `CC(C)(O/N=C(\C(=O)N[C@@H]1C(=O)N2C(C(=O)[O-])=C(C[n+]3ccccc3)CS[C@H]12)c1csc(N)n1)C(=O)O` [CEFTAZIDIME], the MIC in the assay on Pseudomonas aeruginosa [8] is 128 µg/mL (≈ 234 µM); with Pseudomonas aeruginosa [9] it was 64 µg/mL (≈ 117 µM); against Pseudomonas aeruginosa [10] it was 2 µg/mL (≈ 3.66 µM); against Pseudomonas aeruginosa [11] it was more than 256 µg/mL; against Pseudomonas aeruginosa [12], 128 µg/mL (≈ 234 µM); against Pseudomonas aeruginosa [13], more than 256 µg/mL. In the assay on Pseudomonas aeruginosa [14], this molecule showed an MIC of 8 µg/mL (≈ 14.6 µM).

Turning to `CCN1CCN(C(=O)N[C@@H](C(=O)N[C@@H]2C(=O)N3[C@@H]2SC(C)(C)[C@@H]3C(=O)O)c2ccccc2)C(=O)C1=O` [PIPERACILLIN], the minimal inhibitory concentration (MIC) against Pseudomonas aeruginosa [1] is 24 µg/mL (≈ 46.4 µM); against Pseudomonas aeruginosa [2], 2 µg/mL (≈ 3.86 µM); against Pseudomonas aeruginosa [6], 48 µg/mL (≈ 92.7 µM); against Pseudomonas aeruginosa [3] it was 16 µg/mL (≈ 30.9 µM); against Pseudomonas aeruginosa [4] it was 24 µg/mL (≈ 46.4 µM); against Pseudomonas aeruginosa [7], 24 µg/mL (≈ 46.4 µM). Also, in the assay on Pseudomonas aeruginosa [5], the MIC turned out to be 32 µg/mL (≈ 61.8 µM).

For `CO/N=C(\C(=O)N[C@@H]1C(=O)N2C(C(=O)[O-])=C(C[N+]3(C)CCCC3)CS[C@H]12)c1csc(N)n1`, the MIC against Pseudomonas aeruginosa [1] was 16 µg/mL (≈ 33.3 µM); with Pseudomonas aeruginosa [2], 1 µg/mL (≈ 2.08 µM); against Pseudomonas aeruginosa [3] it was 8 µg/mL (≈ 16.6 µM); in the assay on Pseudomonas aeruginosa [4], 12 µg/mL (≈ 25 µM); against Pseudomonas aeruginosa [5], 8 µg/mL (≈ 16.6 µM).

For GENTAMICIN, the MIC came to 32 µg/mL in the assay on Pseudomonas aeruginosa [1]; 2 µg/mL with Pseudomonas aeruginosa [2]; 12 µg/mL against Pseudomonas aeruginosa [3]; 64 µg/mL in the assay with Pseudomonas aeruginosa [4]; 8 µg/mL in the assay with Pseudomonas aeruginosa [5].

Regarding `CC1(C)S[C@@H]2[C@H](NC(=O)C(C(=O)O)c3ccccc3)C(=O)N2[C@H]1C(=O)O` (stereo not given in full) [CARBENICILLIN], the MIC turned out to be 128 µg/mL (≈ 338 µM) in the assay with Pseudomonas aeruginosa [8]; 128 µg/mL (≈ 338 µM) against Pseudomonas aeruginosa [9]; 32 µg/mL (≈ 84.6 µM) against Pseudomonas aeruginosa [10]; 128 µg/mL (≈ 338 µM) in the assay with Pseudomonas aeruginosa [11]; 128 µg/mL (≈ 338 µM) against Pseudomonas aeruginosa [12]; 128 µg/mL (≈ 338 µM) against Pseudomonas aeruginosa [13]. The molecule also yielded a minimal inhibitory concentration (MIC) in the assay with Pseudomonas aeruginosa [14] of more than 256 µg/mL.

In the case of `NC[C@H]1O[C@H](O[C@H]2[C@H](O)[C@@H](O[C@H]3O[C@H](CO)[C@@H](O)[C@H](N)[C@H]3O)[C@H](N)C[C@@H]2N)[C@H](N)C[C@@H]1O` [TOBRAMYCIN], the minimal inhibitory concentration (MIC) in the assay on Pseudomonas aeruginosa [1] turned out to be 48 µg/mL (≈ 103 µM); against Pseudomonas aeruginosa [2], 1 µg/mL (≈ 2.14 µM); against Pseudomonas aeruginosa [3], 12 µg/mL (≈ 25.7 µM); in the assay with Pseudomonas aeruginosa [4] it was 64 µg/mL (≈ 137 µM); against Pseudomonas aeruginosa [5], 12 µg/mL (≈ 25.7 µM).

These data come from ChEMBL document CHEMBL1649281, “Detection of the novel extended-spectrum beta-lactamase OXA-161 from a plasmid-located integron in Pseudomonas aeruginosa clinical isolates from Spain” (2009).
